Assay results from ChEMBL document CHEMBL4308887, “Synthesis and biological evaluation of clovamide analogues with catechol functionality as potent Parkinson's disease agents in vitro and in vivo” (Bioorg Med Chem Lett, 2019).
Calls of active or inactive are those of the source. The calls are words filed in the database; no cut-off is given here.

Legend:
SH-SY5Y [1] = test: Neuroprotection against H2O2-induced cell death in human SH-SY5Y cells assessed as cell viability at 10 uM preincubated for 6 hrs followed by H2O2 addition and measured after 24 hrs in presence of PI3K/Akt/mTOR inhibitor LY294002 by MTT assay relative to control; type: functional; conditions: read-out: Activity
Outline: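 SH-SY5Y cells preincubated 1 h with LY294002 (5 μM) or rapamycin (100 nM). Then 1 (10 μM) for 6 h, then 600 μM H₂O₂. Viability by MTT. Mean ± S.E.M., three independent experiments.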

SH-SY5Y [2] = test: Protection against H2O2-induced oxidative stress in human SH-SY5Y cells assessed as reduction in MDA level preincubated for 6 hrs followed by H2O2 addition and measured after 24 hrs by thiobarbituric acid method; type: functional, cell-based
Outline: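 Cellular SOD activity (units) and MDA content (μmol/g) measured in SH-SY5Y after pretreatment (1, 10 μM) and 600 μM H₂O₂. Mean ± S.E.M. of three independent experiments.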

SH-SY5Y [3] = test: Protection against H2O2-induced apoptosis in human SH-SY5Y cells assessed as late apoptotic cells at 10 uM preincubated for 6 hrs followed by H2O2 addition and measured after 24 hrs by Annexin V-FITC/propidium iodide staining based flow cytometry (reference value: 3.5%); type: functional
[4] = MRT in Sprague-Dawley rat at 5 mg/kg, iv by LC-MS/MS analysis; type: ADME, organism-based; conditions: in vivo
Outline: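 Male Sprague–Dawley rats dosed with 1 at 5 mg/kg i.v. (vehicle 5% DMSO, 2% F68, 93% saline) or 25 mg/kg p.o. (0.5% methylcellulose with 1% Tween 80). Orbital blood sampled at 0.083–24 h, 12 time points. Plasma PK parameters derived. Mean ± SD, n = 3.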

SH-SY5Y [5] = test: Protection against H2O2-induced oxidative stress in human SH-SY5Y cells assessed as reactive oxygen species level at 1 uM preincubated for 6 hrs followed by H2O2 addition and measured after 24 hrs by DHE dye based flow cytometry (reference value: 18.6%); type: functional
SH-SY5Y [6] = test: Neuroprotection against H2O2-induced toxicity in human SH-SY5Y cells assessed as LDH release at 10 uM preincubated for 6 hrs followed by H2O2 addition and measured after 24 hrs (reference value: 339.93 +/- 3.66 U/L); type: functional
Outline: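 Cells pretreated with test agent (1 or 10 μM), then 600 μM H₂O₂; plasma membrane damage read as LDH leakage into medium (U/L). DMSO below 0.1% in all groups. Mean ± S.E.M. of three independent experiments.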

Mus musculus [7] = test: Anti-parkinson's activity in MPTP-induced C57Bl/6 mouse model of Parkinson's disease assessed as decrease in cleaved caspase3 expression in striatum at 10 to 20 mg/kg, ig pretreated for 10 days followed by MPTP challenge measured 10 days post MPTP addition by Western blot analysis; type: functional, organism-based
SH-SY5Y [8] = test: Protection against H2O2-induced apoptosis in human SH-SY5Y cells assessed as viable cells at 10 uM preincubated for 6 hrs followed by H2O2 addition and measured after 24 hrs by Annexin V-FITC/propidium iodide staining based flow cytometry (reference value: 12.4%); type: functional; conditions: read-out: Activity
Mus musculus [9] = test: Anti-parkinson's activity in MPTP-induced C57Bl/6 mouse model of Parkinson's disease assessed as reduction in MDA level in substantia nigra administered intragastrically pretreated for 10 days followed by MPTP challenge measured 10 days post MPTP addition by thiobarbituric acid method; type: functional, organism-based
Outline: (§1)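 Striatum and SNpc from MPTP-treated mice dosed orally with 1 at 10 or 20 mg/kg. MDA level and SOD activity measured. Mean ± S.D., n = 6 mice/group.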

[10] = Tmax in Sprague-Dawley rat at 25 mg/kg, po by LC-MS/MS analysis; type: ADME, organism-based; conditions: in vivo
Outline: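 Male Sprague–Dawley rats (n = 3) dosed i.v. 5 mg/kg (5% DMSO, 2% F68, 93% saline) or p.o. 25 mg/kg (0.5% methylcellulose, 1% Tween 80). Orbital blood at 0.083–24 h (12 points). Plasma concentration–time profiles gave Cl, Vdss, AUC, T1/2, Tmax, Cmax, MRT and absolute F.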

SH-SY5Y [11] = test: Protection against H2O2-induced apoptosis in human SH-SY5Y cells assessed as late apoptotic cells at 1 uM preincubated for 6 hrs followed by H2O2 addition and measured after 24 hrs by Annexin V-FITC/propidium iodide staining based flow cytometry (reference value: 3.5%); type: functional
Mus musculus [12] = test: Anti-parkinson's activity in MPTP-induced C57Bl/6 mouse model of Parkinson's disease assessed as restoration of motor ability by measuring increase in time spent on rota-rod at 10 to 20 mg/kg, ig pretreated for 10 days followed by MPTP challenge measured 4 to 72 hrs post MPTP addition for 3 mins by rota rod test; type: functional, organism-based
Outline: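 MPTP-intoxicated mice given 1 orally at 10 or 20 mg/kg. Time retained on a rotating rod recorded 4, 24, 48 and 72 h after MPTP. Mean ± S.D., n = 6 mice/group.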

Mus musculus [13] = test: Anti-parkinson's activity in MPTP-induced C57Bl/6 mouse model of Parkinson's disease assessed as decrease in ratio of Bax/Bcl2 expression in substantia nigra at 10 to 20 mg/kg, ig pretreated for 10 days followed by MPTP challenge measured 10 days post MPTP addition by Western blot analysis; type: functional, organism-based
Outline: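 Substantia nigra from MPTP mice. Bax, Bcl-2 and cleaved caspase-3 measured by western blot, with Bcl-2/Bax ratio by densitometry. Mean ± S.D., n = 6 mice/group.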

Mus musculus [14] = test: Anti-parkinson's activity in MPTP-induced C57Bl/6 mouse model of Parkinson's disease assessed as decrease in ratio of Bax/Bcl2 expression in striatum at 10 to 20 mg/kg, ig pretreated for 10 days followed by MPTP challenge measured 10 days post MPTP addition by Western blot analysis; type: functional, organism-based
SH-SY5Y [15] = test: Protection against H2O2-induced mitochondrial dysfunction in human SH-SY5Y cells assessed as increase in mitochondrial membrane potential at 1 to 10 uM preincubated for 6 hrs followed by H2O2 addition and measured after 24 hrs by Rh123 staining based inverted microscopic analysis; type: functional, cell-based
Outline: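 ΔΨm examined by inverted fluorescence microscopy and flow cytometry after pretreatment (1, 10 μM) and 600 μM H₂O₂. Reported as % of control. Mean ± S.E.M., three independent experiments.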

Mus musculus [16] = test: Anti-parkinson's activity in MPTP-induced C57Bl/6 mouse model of Parkinson's disease assessed as increase in SOD activity in striatum administered intragastrically pretreated for 10 days followed by MPTP challenge measured 10 days post MPTP addition by xanthine oxidase method; type: functional, organism-based; outline: as §1
SH-SY5Y [17] = test: Induction of apoptosis in non-stimulated human SH-SY5Y cells assessed as effect on cleaved caspase3 expression at 1 to 10 uM measured after 6 hrs by Western blot analysis; type: cell-based
Outline: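 Bax, Bcl-2 and cleaved caspase-3 measured by western blot in SH-SY5Y cells given 1 alone, with β-actin as internal standard. Mean ± S.E.M. of three independent experiments.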

[18] = Activation of PI3K/Akt/mTOR signaling in human SH-SY5Y cells assessed as increase in mTOR phosphorylation after 5 to 360 mins by Western blot analysis; type: cell-based
Outline: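 SH-SY5Y cells, unstimulated, exposed to 1 for 5, 15, 30, 60, 120, 240 or 360 min. Phospho-AKT and phospho-mTOR measured by western blot, reported as p-AKT/t-AKT and p-mTOR/t-mTOR ratios after densitometry. Mean ± S.E.M. of three independent experiments.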

COC(=O)[C@H](Cc1ccccc1)NC(=O)/C=C/c1ccc(O)c(O)c1 [N-CAFFEOYL-PHENYLALANINE METHYL ESTER]
viability at 10 µM (SH-SY5Y [1]): 60.5%
Activity (SH-SY5Y [2]): Dose-dependent effect
Activity (SH-SY5Y [3]): 1.5%
MRT [4]: 1.45 h
Activity (SH-SY5Y [5]): 14%
Activity (SH-SY5Y [6]): 180.66 U/L
Activity (Mus musculus [7]): Active
viability at 10 µM (SH-SY5Y [8]): 89.8%
Activity (Mus musculus [9]): Dose-dependent effect
Tmax [10]: 2 h
Activity (SH-SY5Y [11]): 3.9%
Activity (Mus musculus [12]): Active
Activity (Mus musculus [13]): Active
Activity (Mus musculus [14]): Active
Activity (SH-SY5Y [15]): Active
Activity (Mus musculus [16]): Dose-dependent effect
Activity (SH-SY5Y [17]): Non-Toxic
Activity [18]: Active
